One compound from ChEMBL document CHEMBL1629663, “Postantibiotic effects of telavancin against 16 gram-positive organisms” (Antimicrob Agents Chemother, 2009) can be followed below.

What all share (format): functional
The subject of experiment [1] is Staphylococcus aureus. Kind of experiment: Antimicrobial activity against vancomycin-resistant-, methicillin-resistant Staphylococcus aureus 510 assessed as time required to induce post antibiotic sub-MIC effect at 0.4 times MIC […] by plate counting method. An outline of the steps: (§1)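 After 1 h preexposure to 10× MIC at 35°C and 1:1,000 dilution, cultures were split, and drug was re-added to final 0.2, 0.3 or 0.4× MIC, with a drug-free tube. Viable counts were taken every 2 h until McFarland 1 turbidity. Duration was derived from log10 CFU/ml versus time curves. Two experiments were run, each with a new inoculum.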

Experiment [2] has as its system Staphylococcus aureus. Kind of experiment: Antimicrobial activity against vancomycin-susceptible-, methicillin-resistant Staphylococcus aureus 1306 assessed as post-antibiotic effect at 10 times MIC pre-exposed to Telavancin for 1 hr by plate counting method. Summed up:
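Direct colony suspensions (~5 × 10^6 CFU/ml) were exposed to 10× MIC for 1 h at 35°C with shaking in Mueller-Hinton broth, then diluted 1:1,000 to remove drug. Viable plate counts were taken before exposure, at 0 h, then every 2 h until turbidity reached McFarland 1. PAE = T − C, the time for counts to rise 1 log10 versus the unexposed control. Two separate experiments were run.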

Experiment [3] deals with Staphylococcus aureus. Kind of experiment: Antimicrobial activity against heterogenous vancomycin-intermediate-, methicillin-resistant Staphylococcus aureus 873 assessed as post-antibiotic effect at 10 times MIC pre-exposed to Telavancin for 1 hr by plate counting method. An outline of the steps: (§2)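 Viable plate count method in Mueller-Hinton broth. Direct colony suspension inoculum of about 5 × 10^6 CFU/ml was exposed to 10× MIC for 1 h at 35°C in a shaking water bath, then diluted 1:1,000 to remove drug. Counts were taken before exposure, at 0 h, then every 2 h until McFarland no. 1 turbidity. PAE = T − C, the time to a 1 log10 rise versus an unexposed growth control.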

Experiment [4] has as its system Staphylococcus aureus. Kind of experiment: Antimicrobial activity against heterogenous vancomycin-intermediate-, methicillin-resistant Staphylococcus aureus 618 assessed as post-antibiotic effect at 10 times MIC pre-exposed to Telavancin for 1 hr by plate counting method. Summed up: as §2
The subject of experiment [5] is Staphylococcus aureus. Kind of experiment: Antimicrobial activity against vancomycin-intermediate-, methicillin-resistant Staphylococcus aureus 1984 assessed as post-antibiotic effect at 10 times MIC pre-exposed to Telavancin for 1 hr by plate counting method. An outline of the steps: as §2
The test system of experiment [6] is Streptococcus pyogenes. Kind of experiment: Antimicrobial activity against Streptococcus pyogenes HMC 414 assessed as post-antibiotic effect at 10 times MIC pre-exposed to Telavancin for 1 hr by plate counting method. Summed up: (§3)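 Organisms were suspended in Mueller-Hinton broth from overnight blood agar colonies at about 5 × 10^6 CFU/ml. Cultures were exposed to telavancin at 10× MIC for 1 h at 35°C in a shaking water bath, then diluted 1:1,000 to remove the drug, with an untreated growth control. Viable counts were taken before exposure, at 0 h, then every 2 h until McFarland no. 1 turbidity. PAE = T − C, the time to a 1 log10 rise. Two experiments.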

For experiment [7], the system named is Streptococcus agalactiae. Kind of experiment: Antimicrobial activity against Streptococcus agalactiae HMC 5 assessed as post-antibiotic effect at 10 times MIC pre-exposed to Telavancin for 1 hr by plate counting method. An outline of the steps:
as §3

In experiment [8] the test system is Staphylococcus aureus. Kind of experiment: Antimicrobial activity against vancomycin-susceptible-, methicillin-resistant Staphylococcus aureus 1306 assessed as time required to induce sub-MIC effect at 0.2 times MIC exposed for 2 hrs by plate counting method. An outline of the steps: (§4)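 Sub-MIC effect: cultures not preexposed to drug were diluted and handled as in the PA-SME procedure in Mueller-Hinton broth with final 0.2, 0.3 or 0.4× MIC, plus a drug-free control. Viable plate counts were taken every 2 h until McFarland 1 turbidity. Duration was derived from growth curves. Two experiments were run, each with a new inoculum.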

For experiment [9], the system named is Staphylococcus aureus. Kind of experiment: Antimicrobial activity against vancomycin-intermediate-, methicillin-resistant Staphylococcus aureus 1984 assessed as time required to induce sub-MIC effect at 0.2 times MIC […] by plate counting method. An outline of the steps:
(§5)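 SME, viable plate count method: no prior drug exposure. About 5 × 10^6 CFU/ml in Mueller-Hinton broth at 35°C received 0.2, 0.3 or 0.4× MIC, alongside a drug-free tube. Counts were taken at the start, then every 2 h until McFarland no. 1 turbidity, as log10 CFU/ml against time. Two separate experiments, each with a new inoculum.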

The test system of experiment [10] is Staphylococcus aureus. Kind of experiment: Antimicrobial activity against vancomycin-intermediate-, methicillin-resistant Staphylococcus aureus 770 assessed as time required to induce post antibiotic sub-MIC effect at 0.2 times MIC pre-exposed to Telavancin […] by plate counting method. An outline of the steps: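 PAE was first induced with 10× MIC for 1 h at 35°C (inoculum about 5 × 10^6 CFU/ml, Mueller-Hinton broth) and ended by 1:1,000 dilution. Cultures were then split and given 0.2, 0.3 or 0.4× MIC, with one tube left without drug. Viable counts were taken before exposure, after dilution, then every 2 h until McFarland no. 1 turbidity. Two separate experiments, each with a new inoculum.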

For experiment [11], the system named is Streptococcus agalactiae. Kind of experiment: Antimicrobial activity against Streptococcus agalactiae HMC 5 assessed as time required to induce post antibiotic sub-MIC effect at 0.2 times MIC pre-exposed to Telavancin for 2 hrs by plate counting method. The following applies: in the assay text read “for 1 hr” for “for 2 hrs”. An outline of the steps:
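Mueller-Hinton broth cultures of about 5 × 10^6 CFU/ml were pre-exposed to telavancin at 10× MIC for 1 h at 35°C, then diluted 1:1,000. Telavancin was re-added to final 0.2, 0.3 or 0.4× MIC, alongside a drug-free tube. Viable counts were taken before exposure, after dilution, then every 2 h until McFarland no. 1 turbidity. Duration comes from log10 CFU/ml-versus-time plots; two separate experiments with fresh inocula.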

Experiment [12] concerns Staphylococcus aureus. Kind of experiment: Antimicrobial activity against vancomycin-susceptible-, methicillin-resistant Staphylococcus aureus ATCC 33591 assessed as time required to induce sub-MIC effect at 0.3 times MIC exposed for 2 hrs by plate counting method. Summed up:
as §4

Experiment [13] relates to Staphylococcus aureus. Kind of experiment: Antimicrobial activity against heterogenous vancomycin-intermediate-, methicillin-resistant Staphylococcus aureus 873 assessed as time required to induce sub-MIC effect at 0.3 times MIC […] by plate counting method. An outline of the steps: as §5
Experiment [14] concerns Staphylococcus aureus. Kind of experiment: Antimicrobial activity against vancomycin-intermediate-, methicillin-resistant Staphylococcus aureus 1287 assessed as time required to induce sub-MIC effect at 0.3 times MIC […] by plate counting method. An outline of the steps:
as §5

In experiment [15] the test system is Enterococcus faecium. Kind of experiment: Antimicrobial activity against Enterococcus faecium HMC 588 assessed as time required to induce sub-MIC effect at 0.3 times MIC exposed for 2 hrs by plate counting method. An outline of the steps: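 Unexposed Mueller-Hinton broth cultures (about 5 × 10^6 CFU/ml, 35°C) were handled as in the PA-SME set but without the 10× MIC pre-exposure. They were diluted 1:1,000, then given telavancin at final 0.2, 0.3 or 0.4× MIC, with a drug-free control. Viable counts were taken every 2 h until McFarland no. 1 turbidity. Effect duration comes from log10 CFU/ml-time plots; two separate experiments with new inocula.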

The test system of experiment [16] is Staphylococcus aureus. Kind of experiment: Antimicrobial activity against vancomycin-susceptible-, methicillin-resistant Staphylococcus aureus 1306 assessed as time required to induce post antibiotic sub-MIC effect at 0.3 times MIC […] by plate counting method. Summed up: as §1
Experiment [17] concerns Staphylococcus aureus. Kind of experiment: Antimicrobial activity against heterogenous vancomycin-intermediate-, methicillin-resistant Staphylococcus aureus 873 assessed as time required to induce sub-MIC effect at 0.4 times MIC […] by plate counting method. An outline of the steps:
as §5

With `CCCCCCCCCCNCCN[C@@]1(C)C[C@H](O[C@H]2[C@H](Oc3c4cc5cc3Oc3ccc(cc3Cl)[C@@H](O)[C@@H](NC(=O)[C@@H](CC(C)C)NC)C(=O)N[C@@H](CC(N)=O)C(=O)N[C@H]5C(=O)N[C@H]3C(=O)N[C@H](C(=O)N[C@H](C(=O)O)c5cc(O)c(CNCP(=O)(O)O)c(O)c5-c5cc3ccc5O)[C@H](O)c3ccc(c(Cl)c3)O4)O[C@H](CO)[C@@H](O)[C@@H]2O)O[C@@H](C)[C@H]1O` [TELAVANCIN], the PAE in [1] was 8.1 h; in experiment [2] it was 1.8 h; in [3] it was 1.2 h; in experiment [4], 1.7 h; in experiment [5] it was 0.9 h; in experiment [6] it was 6.1 h. For the same compound, the PAE was 0.4 h in experiment [7]; 0.7 h in experiment [8]; 1 h in [9]; 3.8 h in [10]; 0.8 h in experiment [11]; 1.4 h in [12]. Moreover, the PAE in [13] is 0.5 h; in [14] it was 0.4 h; in experiment [15] it was 7.2 h; in experiment [16], 5.4 h; in experiment [17] it was 1 h.
